# From PubChem
# MC4R antag cAMP – MC4R antagonists of cAMP signaling, primary screen, cell-based, TR-FRET, antagonist arm of biased-ligand search; MC4R-expressing cells, MTII-stimulated cAMP, LANCE TR-FRET; inhibition, % at 6.5 µM; actives 0.48% (n = 360,000);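 active = inhibition above its plate's cutoff, the mean of tested wells on that plate plus 3 SD, cut at about 29% in these data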;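 note: 0% = Melanotan II alone and 100% = Melanotan II plus saturating MCL0020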
#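 Material – human MC4R-expressing U2OS cells · Repeats – no replicates · Detection – TR-FRET with Eu-cAMP and labeled anti-cAMP, 671 nm · Times – compound 30 min, challenge 1 h, detection 1 h · Compound – single nominal compound dose of 6.5 µM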
# PREPL inh – PREPL enzyme inhibitors, primary screen, biochemical, fluorescence polarization. Prolyl endopeptidase-like (Homo sapiens), Q4J6C6. recombinant PREPL, fluorescence polarization activity-based probe. inhibition, % at 5.96 µM. actives 0.68% (n = 320,000). AID 2751, 2010; in the data active = inhibition above about 43%;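 note: 0% = enzyme with DMSO and 100% = wells lacking enzyme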
# m5-HT2A agonist – mouse Htr2a agonists via beta-arrestin recruitment, primary screen, cell-based, luminescence; 5-hydroxytryptamine receptor 2A (Mus musculus), P35363; activation, % at 7.6 µM; actives 0.66% (n = 360,000); CHO-K1 mHTR2A beta-arrestin complementation; percent of 30 µM serotonin response;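 active = activation above a run cutoff, the mean activation of all tested compounds plus 3 SD, cut at about 14% in these data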;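 note: 0% = plate median of compound wells and 100% = 30 µM serotonin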
# MC4R ag barr – MC4R agonists recruiting beta-arrestin, primary screen, cell-based, luminescence, agonist arm of biased-ligand search; Melanocortin receptor 4 (Homo sapiens), P32245; activation, % at 8.9 µM; U2OS MC4R beta-arrestin complementation; percent of melanotan II response, DMSO zero; actives 0.98% (n = 360,000); AID 540308, 2011;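 active = activation above a per-plate cutoff, the mean activation of sample wells on that plate plus 3 SD, cut at about 8% in these data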
# NTR1 ag – agonists of human NTR1, primary screen, imaging, U2OS cells, beta-arrestin-GFP, high content | Neurotensin receptor type 1 (Homo sapiens), P30989 | actives 0.17% (n = 330,000) | activation, % at 20 µM | NTR1-U2OS beta-arrestin-GFP spot imaging, agonist mode;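 active = activation at or above 40% of the spot to cytoplasm intensity ratio, with at least 20 cells analyzed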;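 note: 0% = DMSO without peptide and 100% = 100 nM NTR1 peptide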
# Target sequence (P30989 whole entry, looked up): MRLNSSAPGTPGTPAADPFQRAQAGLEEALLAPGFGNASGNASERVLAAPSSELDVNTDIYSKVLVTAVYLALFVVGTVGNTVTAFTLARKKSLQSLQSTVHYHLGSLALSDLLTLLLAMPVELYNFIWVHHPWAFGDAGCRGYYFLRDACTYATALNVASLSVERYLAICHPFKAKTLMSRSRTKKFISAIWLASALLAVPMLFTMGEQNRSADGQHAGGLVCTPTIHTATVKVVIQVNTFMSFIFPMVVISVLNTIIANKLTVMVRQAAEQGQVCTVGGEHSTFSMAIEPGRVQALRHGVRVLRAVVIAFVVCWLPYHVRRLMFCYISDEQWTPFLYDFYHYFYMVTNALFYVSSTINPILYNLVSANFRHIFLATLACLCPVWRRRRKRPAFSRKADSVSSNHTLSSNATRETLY
# Hep lipid drop – inhibitors of hepatocyte lipid droplet formation, primary screen, imaging, high-throughput imaging, BODIPY stain; actives 0.4% (n = 240,000); inhibition, % at 6.5 µM; AML12 mouse hepatocytes, oleate lipid droplets;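 active = lipid droplet intensity inhibited by at least 50%, with more than 500 cells counted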
#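 Assay system: AML12 mouse liver cells | Compound: 6.5 µM single-point dosing | Schedule: Overnight exposure | Technique: Fluorescence imaging, 20x objective, two fields per well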
# MOR ag counter – OPRM1 agonists via beta-arrestin recruitment, confirmation, counter-screen for mouse HTR2A agonist project, cell-based, luminescence, single concentration. shares compounds with m5-HT2A agonist. U2OS OPRM1 beta-arrestin PathHunter; DMSO 0%, DAMGO 9.3 µM 100%. activation, % at 9.3 µM. actives 5.3% (n = 2,300);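 active = mean activation above the mean of DMSO-only wells plus 3 SD, cut at about 0.5% in these data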
# HTR2A ag conf – mouse HTR2A agonists, beta-arrestin recruitment, confirmation, cell-based, luminescence, CHO-K1 PathHunter, triplicate; shares compounds with m5-HT2A agonist; DMSO 0%, 30 µM serotonin 100%; activation, % at 7.6 µM; actives 19% (n = 2,300);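 active = mean activation across triplicates above the hit threshold derived in the original primary screen, cut at about 15% in these data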
# The depositor's hits bear a star; nt = no result shown. Shown are actives, neighbours in structure and some others; about 2.7% of the full set was active somewhere.
SMILES,MC4R antag cAMP,PREPL inh,m5-HT2A agonist,MC4R ag barr,NTR1 ag,Hep lipid drop,MOR ag counter,HTR2A ag conf
COc1ccc(S(=O)(=O)N2CCOC2CNC(=O)C(=O)NCCc2ccccc2)cc1 (stereo unspecified),-7,-1,46*,0,1,2,0,9
COc1cc(OC)c(NC(=O)c2cncn2-c2ccc(F)cc2)cc1Cl,7,13,15*,2,1,-5,0,2
O=C(NCC(=O)N1CCN(S(=O)(=O)c2ccc3c(c2)OCCO3)CC1)c1ccccc1F,-1,3,15*,-3,0,nt,-1,-3
O=C(/C=C/c1cccc(Cl)c1)Nc1ncccn1,9,7,-3,0,0,2,nt,nt
CC/C(=N/Nc1cccc(Cl)c1)c1cnnc(SC)n1,-7,-2,8,0,5,14,nt,nt
O=C1N(CN2CCN(c3cccc(Cl)c3)CC2)c2ccccc2C12OCCCO2,14,4,18*,0,5,-3,-1,8
O=C(CSc1nc2ccc(Nc3nc(N4CCOCC4)nc(N4CCOCC4)n3)cc2s1)Nc1ccccc1F,-2,nt,16*,1,6,9,0,-2
CCN(CC)S(=O)(=O)c1cc(NC(=O)CN2CCN(c3ccccn3)CC2)ccc1C,3,-5,32*,-3,0,2,-1,94*
CCc1nc2ccc(C(=O)NCCc3ccccc3OC)cc2nc1CC,14,12,-4,0,0,-7,nt,nt
COC(=O)CNc1n[nH]c(=S)[nH]c1=O,17,1,17*,0,1,nt,-1,-2
COc1cc(Br)cc(CN2CCN(c3ncccn3)CC2)c1O,3,nt,33*,-1,1,-4,0,106*
CCOc1cccc(CN2CCCC(C(=O)c3cc(Cl)ccc3OC)C2)c1O (stereo unspecified),-6,29,23*,2,7,0,0,6
O=c1cc(C(F)(F)F)nc(SCc2cccc3ccccc23)[nH]1,-3,-5,18*,1,0,22,-1,5
OCCNc1ncnc2c1ncn2[C@H]1CN(Cc2ccncc2)C[C@@H](CO)O1,12,nt,15*,0,nt,nt,nt,-5
COc1cc(/C=C2/S/C(=N/S(=O)(=O)c3ccccc3)NC2=O)c([N+](=O)[O-])cc1OC,-9,9,18*,-1,3,14,-1,-5
Cc1ccc2[nH]c(-c3ccccc3)c(CN3CCN(C)CC3)c(=O)c2c1,1,6,4,1,0,2,nt,nt
CC(C)Oc1cccc(C(=O)NC(=S)Nc2ccc(Cl)c(C(=O)O)c2)c1,19,6,-2,-1,1,nt,nt,nt
CC(C)(C)c1ccc(C(=O)Nc2ccc3c(c2)C(=O)NC3=O)cc1,8,0,16*,-1,0,4,0,-3
CCn1ccnc1CN(C)C(=O)C1CCC(=O)N(Cc2cccc(C(F)(F)F)c2)C1 (stereo unspecified),-3,10,15*,0,2,-19,-1,-4
CC(=O)Nc1ccc(C(=O)N2CCCCC2c2cc(C(=O)NCc3cccnc3)no2)cc1 (stereo unspecified),-1,nt,5,-1,nt,nt,nt,nt
CCCc1ccc(C(=O)CN2C(=O)C(=O)N(C3CCCC3)C2=O)cc1,3,0,18*,-1,-4,nt,1.3*,3
CCN(CC)S(=O)(=O)c1cc(NC(=O)C(C)N2CCN(c3ccccn3)CC2)ccc1C (stereo unspecified),-1,9,-2,-2,-1,-7,nt,nt
COCCCNC(=O)c1csc([C@H]2C[C@H](O)[C@@H](CO)O2)n1,1,nt,19*,-1,nt,nt,0,-4
COc1cccc(NC(=O)CCNC(=O)C2CCN(S(=O)(=O)c3ccc(F)cc3)CC2)c1,5,-7,0,-1,1,20,nt,nt
COc1cc(/C=C2/C(=N)N3C(=NC2=O)SN=C3S(=O)(=O)C(C)C)ccc1OC(=O)c1ccco1,-4,38,4,-3,-2,-4,nt,nt
SMILES,MC4R antag cAMP,PREPL inh,m5-HT2A agonist,MC4R ag barr,NTR1 ag,Hep lipid drop,MOR ag counter,HTR2A ag conf
COc1ccc(-n2nc(C(=O)NCC(=O)N3CCC(C)CC3)c3ccccc3c2=O)cc1,2,8,15*,1,0,-3,0,-1
Cc1ccc2c(C)c(C(=O)Nc3ccc(S(N)(=O)=O)cc3)oc2c1C,4,-121,-1,4,1,-11,nt,nt
Cc1cc(-c2ccccc2)nc(N/N=C/c2ccc(O)cc2)n1,10,nt,-7,-1,2,nt,nt,nt
C[C@@H]1CN([C@@H](C)CO)C(=O)CCCn2nncc2CO[C@@H]1CN(C)S(=O)(=O)c1cccc(C#N)c1,8,nt,-4,-3,nt,nt,nt,nt
Cc1c(-c2cccc(NC(=O)c3cccs3)c2)nc2ncccn12,1,7,15*,-1,2,13,-1,7
CCOC(=O)c1ccc(S(=O)(=O)Nc2cc(C(C)(C)C)no2)cc1,-2,2,2,-2,0,-3,nt,nt
Cc1ccc(CNC(=O)CSc2nc3n[nH]c(C)c3c(=N)n2-c2cccc(C)c2)cc1,8,18,-3,0,4,-34,nt,nt
OC(COc1ccc2cc(Br)ccc2c1)CN1CCN(c2ccccn2)CC1 (stereo unspecified),9,30,24*,6,24,-11,0,108*
O=C(NCc1ccccc1)C(c1ccccc1)N(C(=O)c1csnn1)C1CC1 (stereo unspecified),3,-5,3,-2,0,-1,nt,nt
CC(C)(C)C(=O)n1nc(-c2ccccc2)oc1=O,8,0,16*,-1,0,11,-1,-4
COc1ccc(C(CNC(=O)CN(C)S(=O)(=O)c2ccc(C)cc2)N2CCCC2)cc1 (stereo unspecified),3,6,-9,0,1,nt,nt,nt
COc1ccc(NC(=O)CSc2nc3ccccc3nc2N2CCCC2)c(OC)c1,12,2,6,2,7,30,nt,nt
COC(=O)c1ccn(CSc2cc(Cl)ccc2Cl)n1,3,-19,21*,-1,-1,nt,0.6*,4
